Experimental data published in publication PMC12413468 (Communications Biology, 2025).

Columns and labels:
[1] = tested on: A549 cells stably expressing TSC22D1-mNeonGreen; experiment: TSC22D1-mNeonGreen localization, A549 cells; type: cell-based, human; settings: A549, WNK463 1 µM, 24 h
Procedure, shortened: (§1)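 Stable lines came from a lentiviral vector carrying long-isoform TSC22D1 with a C-terminal mNeonGreen tag, transfected with Lipofectamine 3000. Cells were puromycin-selected and sorted by flow cytometry. Pan-WNK inhibitor was applied at 1 µM for 24 h. Cells on coverslips were fixed (4% PFA, 15 min, RT), permeabilised (0.1% Triton X-100, 4.5 min), blocked with 10% goat serum, stained with antibodies and Alexa secondaries (1:500), mounted with DAPI and imaged by confocal microscopy. In A549, endogenous OSR1 was co-stained.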

[2] = tested on: TSC22D family mRNA in HDMEC; experiment: qPCR of TSC22D family members in HDMEC; type: cell-based, human; settings: 1 µM WNK463, 14 hours, two replicates
[3] = tested on: phospho-SPAK Ser373/phospho-OSR1 Ser325 in HDMEC; experiment: phospho-SPAK/phospho-OSR1 immunoblot in HDMEC; type: cell-based, human; settings: WNK463 1 µM 18 h, unlike OSR1
Procedure, shortened: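 Endothelial cells (HDMEC) were kept in MCDB 131 with 10% FBS, 10 mM L-glutamine, 10 ng/ml EGF, 1 ug/mL hydrocortisone and antibiotics, at 37 °C and 5% CO2. Pan-WNK inhibitor was given at 1 µM for 18 h. Cells were harvested in SDS/DTT/β-mercaptoethanol sample buffer, then immunoblotted with an antibody recognising phospho-SPAK Ser373/phospho-OSR1 Ser325. Results are means ± SEM, compared by unpaired two-tailed t-test.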

[4] = tested on: HEK293T cells stably expressing TSC22D1-mNeonGreen; experiment: TSC22D1-mNeonGreen localization, HEK293T cells; type: cell-based, human; settings: WNK463 1 µM, 24 h, confocal microscopy, n=1
Procedure, shortened: as §1

[5] = tested on: Cavin1 Tyr156 phosphorylation in HDMEC; experiment: Cavin1 Tyr156 phosphorylation, immunoblot in HDMEC; type: cell-based, human; settings: WNK1 siRNA 72 h or WNK463 1 µM 18 h
Procedure, shortened: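 HDMEC were grown in MCDB 131 with 10% FBS, 10 mM L-glutamine, 10 ng/ml EGF, 1 ug/mL hydrocortisone and penicillin/streptomycin, at 37 °C and 5% CO2. Lysates were made directly in SDS/β-mercaptoethanol sample buffer and immunoblotted for phospho-Cavin1 Tyr156 and total Cavin1. Data are means ± SEM; unpaired two-tailed t-test.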

[6] = tested on: 3xFLAG-OSR1 / endogenous TSC22D1; type: binding, human; settings: HEK293T cells, 50 µM CCT blocking peptide, n = 3
Procedure, shortened: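 HEK293T cells were grown in DMEM with 10% FBS and expressed 3xFLAG-OSR1. Endogenous TSC22D1 was co-immunoprecipitated and detected by immunoblot. Three independent experiments.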

## CC(C)(C)NC(=O)c1cncn1C1CCN(c2ccc(-c3nnc(C(F)(F)F)o3)cn2)CC1 [WNK463]
[1]; confocal microscopy, n = 3
  TSC22D1 puncta: induced TSC22D1 puncta
[1]; immunofluorescence
  localization of endogenous OSR1: colocalized in puncta with tagged TSC22D1
[2]
  mRNA amounts of TSC22D family members: altered mRNA amounts of TSC22D family members
[3]
  phosphorylation of SPAK: resistant
[4]
  TSC22D1 puncta: induced TSC22D1 puncta
[5]
  total Cavin1 protein amount: little change

## NH3^+-SAGRRFIVSPVPE-COO^− [SAGRRFIVSPVPE (WT)]
[6]
  association of endogenous TSC22D1 with 3xFLAG-OSR1: prevented their association
